The term inhibition denotes the relative decrease from the control value, in per cent. One may read the IC50 as the concentration at which inhibition is half-maximal.

The target of test [1] is T1, Polyunsaturated fatty acid 5-lipoxygenase (Homo sapiens) (UniProt P09917).
T1 sequence (whole entry): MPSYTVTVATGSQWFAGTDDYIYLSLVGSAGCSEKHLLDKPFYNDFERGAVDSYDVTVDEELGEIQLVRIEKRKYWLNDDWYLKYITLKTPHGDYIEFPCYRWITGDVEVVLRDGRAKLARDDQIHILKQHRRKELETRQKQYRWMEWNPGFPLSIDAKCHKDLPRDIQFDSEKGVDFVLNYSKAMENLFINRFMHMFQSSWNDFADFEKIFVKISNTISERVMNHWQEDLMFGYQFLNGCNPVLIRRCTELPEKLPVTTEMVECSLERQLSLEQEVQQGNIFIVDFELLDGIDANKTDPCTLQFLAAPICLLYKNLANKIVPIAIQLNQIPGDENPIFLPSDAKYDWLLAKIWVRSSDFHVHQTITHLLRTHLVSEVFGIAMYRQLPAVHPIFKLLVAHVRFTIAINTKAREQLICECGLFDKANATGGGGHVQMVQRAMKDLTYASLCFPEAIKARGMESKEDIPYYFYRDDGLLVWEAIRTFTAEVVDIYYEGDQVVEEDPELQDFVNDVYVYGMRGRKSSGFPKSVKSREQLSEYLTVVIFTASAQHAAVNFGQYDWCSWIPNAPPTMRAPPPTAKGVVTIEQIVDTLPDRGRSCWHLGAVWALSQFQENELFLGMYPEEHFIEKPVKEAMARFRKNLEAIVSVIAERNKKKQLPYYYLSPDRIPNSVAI
Nature of the test: Inhibition of human recombinant 5-lipoxygenase at 1 mM after 10 mins by fluorescence assay.

The target of test [2] is T2, 72 kDa type IV collagenase (Homo sapiens, UniProt P08253). Nature of the test: Inhibition of human recombinant MMP2 after 30 mins. The method, boiled down: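 Enzyme (1.16 U) preincubated 30 min at 37 °C with fragment in 50 mM HEPES, 10 mM CaCl2, 0.05% Brij-35, pH 7.5. Fluorogenic Mca peptide substrate (4 μM final) then added. Rate of fluorescence increase compared with no-inhibitor control (100%). Single-point 25 μM final for the 8-hydroxyquinoline sublibrary. IC50 fitted to dose-response curves from serial dilutions of DMSO stocks.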
Target sequence in this assay (P08253 whole entry, the tested form may be a part): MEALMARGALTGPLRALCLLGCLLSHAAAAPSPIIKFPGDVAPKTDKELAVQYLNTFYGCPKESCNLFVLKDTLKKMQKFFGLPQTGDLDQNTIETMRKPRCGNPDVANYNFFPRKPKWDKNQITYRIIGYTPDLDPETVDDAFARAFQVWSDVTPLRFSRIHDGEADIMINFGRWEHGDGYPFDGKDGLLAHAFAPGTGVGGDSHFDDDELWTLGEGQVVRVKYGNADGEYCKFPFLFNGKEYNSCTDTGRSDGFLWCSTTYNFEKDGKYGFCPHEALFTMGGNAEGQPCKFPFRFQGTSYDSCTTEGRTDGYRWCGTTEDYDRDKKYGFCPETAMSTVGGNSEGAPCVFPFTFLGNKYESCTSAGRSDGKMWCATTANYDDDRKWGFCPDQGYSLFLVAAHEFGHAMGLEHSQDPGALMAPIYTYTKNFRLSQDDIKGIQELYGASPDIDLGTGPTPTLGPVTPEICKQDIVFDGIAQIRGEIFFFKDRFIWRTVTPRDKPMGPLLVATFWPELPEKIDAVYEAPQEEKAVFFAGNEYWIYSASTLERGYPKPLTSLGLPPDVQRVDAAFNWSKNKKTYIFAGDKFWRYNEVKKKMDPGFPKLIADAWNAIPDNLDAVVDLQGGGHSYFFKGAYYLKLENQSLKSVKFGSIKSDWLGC

The target of a further test is T3, Lethal factor (Bacillus anthracis, UniProt P15917).
T3 sequence (P15917 whole entry): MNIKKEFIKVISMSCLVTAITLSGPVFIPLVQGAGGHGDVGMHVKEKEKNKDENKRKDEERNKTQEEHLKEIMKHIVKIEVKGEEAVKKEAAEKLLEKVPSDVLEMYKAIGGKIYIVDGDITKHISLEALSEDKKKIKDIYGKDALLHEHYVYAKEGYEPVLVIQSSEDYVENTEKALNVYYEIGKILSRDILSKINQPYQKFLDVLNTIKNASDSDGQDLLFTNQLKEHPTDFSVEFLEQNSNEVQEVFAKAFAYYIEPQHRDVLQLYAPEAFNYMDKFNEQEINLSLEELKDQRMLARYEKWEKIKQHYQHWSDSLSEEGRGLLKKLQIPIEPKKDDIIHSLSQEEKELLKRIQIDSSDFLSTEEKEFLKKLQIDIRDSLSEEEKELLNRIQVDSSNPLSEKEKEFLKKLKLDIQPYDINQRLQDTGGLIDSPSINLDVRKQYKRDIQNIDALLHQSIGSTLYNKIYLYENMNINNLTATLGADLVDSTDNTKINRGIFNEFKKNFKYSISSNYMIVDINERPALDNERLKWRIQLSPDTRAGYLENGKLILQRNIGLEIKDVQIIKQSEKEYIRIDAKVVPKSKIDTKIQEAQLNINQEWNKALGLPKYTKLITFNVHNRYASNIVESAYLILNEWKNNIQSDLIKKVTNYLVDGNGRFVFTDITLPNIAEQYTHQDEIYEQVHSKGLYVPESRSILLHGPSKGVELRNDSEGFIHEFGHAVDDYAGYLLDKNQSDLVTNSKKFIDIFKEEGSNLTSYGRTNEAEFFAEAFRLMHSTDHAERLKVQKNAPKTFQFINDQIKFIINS
Nature of the test: Inhibition of recombinant anthrax lethal factor after 30 mins by fluorescence assay.

The target of test [3] is T4, Tyrosinase (Agaricus bisporus) (UniProt O42713).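 Further: inhibition measured at 10 min.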
T4 sequence (whole entry): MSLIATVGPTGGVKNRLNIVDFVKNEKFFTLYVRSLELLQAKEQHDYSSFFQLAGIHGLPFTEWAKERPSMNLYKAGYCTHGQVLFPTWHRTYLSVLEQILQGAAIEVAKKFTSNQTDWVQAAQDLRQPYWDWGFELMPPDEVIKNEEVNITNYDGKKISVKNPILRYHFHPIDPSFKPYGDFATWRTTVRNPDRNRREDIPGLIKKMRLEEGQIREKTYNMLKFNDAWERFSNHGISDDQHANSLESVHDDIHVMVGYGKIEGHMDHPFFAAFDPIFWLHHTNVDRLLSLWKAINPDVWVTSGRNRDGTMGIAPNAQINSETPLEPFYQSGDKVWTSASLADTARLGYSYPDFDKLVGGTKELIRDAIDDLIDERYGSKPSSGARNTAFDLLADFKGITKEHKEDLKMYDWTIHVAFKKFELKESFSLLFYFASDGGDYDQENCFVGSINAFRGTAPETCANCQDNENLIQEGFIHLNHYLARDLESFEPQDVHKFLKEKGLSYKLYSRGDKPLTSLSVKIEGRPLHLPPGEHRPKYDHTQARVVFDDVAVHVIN
Particulars: at 1 mM.

The target of test [4] is T5, Lethal factor (Bacillus anthracis) (UniProt P15917).
T5 sequence (whole entry): T3 sequence (P15917 whole entry)
The conditions noted are these: at 1 mM.

The target in test [5] is T6, Interstitial collagenase (Homo sapiens) (UniProt P03956).
T6 sequence (whole entry): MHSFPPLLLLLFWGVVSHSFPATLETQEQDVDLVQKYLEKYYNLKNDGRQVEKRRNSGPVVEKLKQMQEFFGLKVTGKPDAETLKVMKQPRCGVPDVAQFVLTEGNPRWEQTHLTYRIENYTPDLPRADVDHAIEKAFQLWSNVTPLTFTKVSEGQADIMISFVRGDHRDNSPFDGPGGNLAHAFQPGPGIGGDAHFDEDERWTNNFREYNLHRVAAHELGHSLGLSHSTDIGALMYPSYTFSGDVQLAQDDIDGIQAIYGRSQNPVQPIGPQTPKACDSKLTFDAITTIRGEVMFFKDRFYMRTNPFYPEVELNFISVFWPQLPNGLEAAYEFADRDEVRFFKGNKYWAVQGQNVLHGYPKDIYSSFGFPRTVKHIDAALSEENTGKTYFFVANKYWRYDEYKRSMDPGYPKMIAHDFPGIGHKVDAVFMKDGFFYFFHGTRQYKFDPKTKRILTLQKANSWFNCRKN
The conditions noted are these: at 1 mM.

For test [6], the target named is T2, 72 kDa type IV collagenase. Particulars: at 1 mM.
Target sequence in this assay (P08253 110-660 limits assumed): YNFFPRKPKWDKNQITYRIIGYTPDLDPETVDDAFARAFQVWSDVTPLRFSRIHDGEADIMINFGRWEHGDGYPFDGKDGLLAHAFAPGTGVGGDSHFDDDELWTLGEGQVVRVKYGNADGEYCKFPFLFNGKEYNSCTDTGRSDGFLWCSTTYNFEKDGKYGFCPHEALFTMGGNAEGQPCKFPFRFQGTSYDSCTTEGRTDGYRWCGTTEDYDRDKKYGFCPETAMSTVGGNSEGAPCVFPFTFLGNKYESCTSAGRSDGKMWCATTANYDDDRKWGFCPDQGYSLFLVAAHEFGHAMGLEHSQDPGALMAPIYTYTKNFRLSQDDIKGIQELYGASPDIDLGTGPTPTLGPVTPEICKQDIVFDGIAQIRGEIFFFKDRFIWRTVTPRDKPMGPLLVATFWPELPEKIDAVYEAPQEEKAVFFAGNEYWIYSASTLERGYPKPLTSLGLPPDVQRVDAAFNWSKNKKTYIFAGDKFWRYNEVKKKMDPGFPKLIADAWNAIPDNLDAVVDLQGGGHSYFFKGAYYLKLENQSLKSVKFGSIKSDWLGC
Test [7] concerns the target Stromelysin-1 (Homo sapiens) (UniProt P08254). Particulars: at 1 mM.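 Further: recombinant enzyme, inhibition read after a 30 min incubation.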
In test [8] the target is Neutrophil collagenase (Homo sapiens) (UniProt P22894). Particulars: at 1 mM.
Sequence of Neutrophil collagenase (Homo sapiens) (P22894 101-467 limits assumed): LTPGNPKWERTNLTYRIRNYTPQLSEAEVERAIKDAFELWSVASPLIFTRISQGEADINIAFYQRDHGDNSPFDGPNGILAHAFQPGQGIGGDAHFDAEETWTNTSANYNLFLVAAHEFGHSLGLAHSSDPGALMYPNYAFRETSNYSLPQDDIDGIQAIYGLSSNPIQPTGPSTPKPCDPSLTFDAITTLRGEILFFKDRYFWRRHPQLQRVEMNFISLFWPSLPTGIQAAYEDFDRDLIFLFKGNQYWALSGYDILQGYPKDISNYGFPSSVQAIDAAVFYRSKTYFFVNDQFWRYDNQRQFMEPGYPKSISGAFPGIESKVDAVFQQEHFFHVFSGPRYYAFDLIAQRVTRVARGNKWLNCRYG
The target of test [9] is Matrix metalloproteinase-9 (Homo sapiens) (UniProt P14780). Particulars: at 1 mM.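 Further: recombinant human MMP9, activity read after 30 min.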
Sequence of Matrix metalloproteinase-9 (Homo sapiens) (P14780 whole entry): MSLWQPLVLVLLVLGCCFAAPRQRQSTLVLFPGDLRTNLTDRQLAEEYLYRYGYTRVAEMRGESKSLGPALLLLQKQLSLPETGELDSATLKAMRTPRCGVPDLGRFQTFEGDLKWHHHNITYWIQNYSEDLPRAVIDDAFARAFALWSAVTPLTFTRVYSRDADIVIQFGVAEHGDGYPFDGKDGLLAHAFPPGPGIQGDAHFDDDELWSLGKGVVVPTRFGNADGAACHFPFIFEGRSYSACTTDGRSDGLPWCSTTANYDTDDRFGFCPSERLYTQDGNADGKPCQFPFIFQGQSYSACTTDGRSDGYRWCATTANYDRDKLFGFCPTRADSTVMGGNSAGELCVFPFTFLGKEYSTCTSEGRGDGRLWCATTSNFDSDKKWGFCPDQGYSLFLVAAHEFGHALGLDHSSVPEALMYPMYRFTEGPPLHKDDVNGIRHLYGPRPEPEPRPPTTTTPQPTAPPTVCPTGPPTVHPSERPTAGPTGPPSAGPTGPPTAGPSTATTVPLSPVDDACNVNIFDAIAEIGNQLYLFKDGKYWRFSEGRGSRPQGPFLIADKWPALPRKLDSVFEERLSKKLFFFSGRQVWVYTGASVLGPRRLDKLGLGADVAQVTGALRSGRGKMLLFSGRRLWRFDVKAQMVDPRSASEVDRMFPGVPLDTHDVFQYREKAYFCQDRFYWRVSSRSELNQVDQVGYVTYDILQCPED

Molecules are shown by their SMILES.

Sequence of Stromelysin-1 (Homo sapiens) (P08254 100-477 limits assumed): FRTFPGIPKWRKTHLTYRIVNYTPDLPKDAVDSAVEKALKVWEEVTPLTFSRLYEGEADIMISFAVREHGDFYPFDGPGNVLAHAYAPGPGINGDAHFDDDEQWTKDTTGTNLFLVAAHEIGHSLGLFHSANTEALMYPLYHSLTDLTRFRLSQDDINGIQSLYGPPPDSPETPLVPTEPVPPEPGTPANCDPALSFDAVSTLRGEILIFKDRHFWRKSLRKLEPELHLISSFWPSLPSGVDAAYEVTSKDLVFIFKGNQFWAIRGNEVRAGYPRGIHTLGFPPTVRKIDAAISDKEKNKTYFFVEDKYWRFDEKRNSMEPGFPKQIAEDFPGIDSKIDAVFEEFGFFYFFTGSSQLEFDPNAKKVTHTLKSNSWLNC

As to `Oc1coccc1=S`, the inhibition in test [1] stood at 94%; in [3] it was 97%; in test [4], 101%; in test [5], 99%; in test [6], 100%; in test [7], 98%. For the same compound, the results for the inhibition in test [8] and in test [9] were 102% and 100%, respectively. Also, the IC50 in test [2] came out at 76 µM; at Lethal factor, 204 µM.

For the origin of these results see ChEMBL document CHEMBL1649420, “Identifying chelators for metalloprotein inhibitors using a fragment-based approach” (J Med Chem, 2011).
